Results collected from several papers.
Compare with care: the assays were run in different laboratories.
Matrix: plasma

SMILES | species | route | dose | notes | endpoint | result
COc1ccc(C(C)=O)c(O)c1 | male Sprague-Dawley rat | oral | 100 mg/kg |  | CL/F | 44.2 mL/min/kg
Cl.Clc1ccc2c(c1)nc(N1CCNCC1)n2Cc1ccccc1 | rat | intravenous | 1 mg/kg |  | clearance | 144 mL/min/kg
Cc1c(-c2ccccc2)cccc1N1C(=O)c2cc(CN[C@H](C(=O)O)C(C)O)c(OCc3cccc(C#N)c3)cc2C1=O (stereo partly shown) | Sprague-Dawley rat | intravenous | 5 mg/kg |  | clearance | 5.66 mL/min/kg
CNCc1cc(-c2ccccc2F)n(S(=O)(=O)c2cccnc2)c1 | Sprague-Dawley rat | oral | 10 mg/kg |  | CL/F | 293 mL/min/kg
CNC(=O)c1c(C)oc2cc(Oc3ncnc4cc(OC)c(OC)cc34)ccc12 | Sprague-Dawley rat | oral | 1 mg/kg | single dose | CL/F | 3.5 mL/min/kg
COc1ccc2c(Cc3ccccc3F)c3n(c(=O)c2c1OC)CCc1cc2c(cc1-3)OCO2 | rat | intravenous | 5 mg/kg |  | clearance | 3.67 mL/min/kg
C#Cc1cccc(Nc2ncnc3cc(OCCOC)c(OCCOC)cc23)c1 | male Sprague-Dawley rat | oral | 12 mg/kg | single dose | CL/F | 22 mL/min/kg
Cc1nn2c(-c3c(C)nn(C)c3-c3ccc(C(F)(F)F)cc3)nc(CO)c2c(=O)[nH]1 | male Wistar rat | intravenous | 1 mg/kg |  | clearance | 28 mL/min/kg
Oc1c(Br)cc(Cl)c2cccnc12 | Sprague-Dawley rat | intravenous | 2 mg/kg |  | clearance | 27.8 mL/min/kg
C=CC(=O)Nc1cc(Nc2nccc(Nc3cc(Cl)c(F)cc3C(C)(C)O)n2)c(OC)cc1N1CC[C@@H](N(C)C)C1 | Wistar rat | intravenous | 3 mg/kg |  | clearance | 30.8 mL/min/kg
COCCOC(=O)C1=C(C)NC(C)=C(C(=O)OC(C)C)C1c1cccc([N+](=O)[O-])c1 (stereo not shown) | male Sprague-Dawley rat | oral | 12 mg/kg |  | CL/F | 0.0943 mL/min/kg
CCc1nc(C(N)=O)c(Nc2ccc(N3CCC(N4CCN(C)CC4)CC3)c(OC)c2)nc1NC1CCOCC1 | rat | oral | 10 mg/kg |  | CL/F | 0.9 L/h
CCCC[C@@H]1NC(=O)[C@H](Cc2ccc(O)cc2)NC(=O)[C@@H]2CCCN2C(=O)[C@H](CC(=O)O)NC(=O)[C@H](C)NC(=O)[C@H](Cc2ccccc2)NC(=O)[C@@H]2CSCCC(=O)N3CN(CN(C3)C(=O)CCSC[C@@H](C(=O)N[C@@H](C)C(N)=O)NC1=O)C(=O)CCSC[C@H](NC(C)=O)C(=O)N[C@@H](CC(C)(C)C)C(=O)N1CCC[C@H]1C(=O)N[C@@H](CCC(=O)O)C(=O)N[C@H](CCCCNC(=O)CCc1cn(CCOCCOCCOCCOCCOCCOCCOCCOCCOCCOCCNC(=O)c3cc(C(=O)NCCOCCOCCOCCOCCOCCOCCOCCOCCOCCOCCn4cc(CCC(=O)NCCCC[C@H]5NC(=O)[C@H](CCC(=O)O)NC(=O)[C@@H]6CCCN6C(=O)[C@H](CC(C)(C)C)NC(=O)[C@@H](NC(C)=O)CSCCC(=O)N6CN7CN(C6)C(=O)CCSC[C@H](NC(=O)[C@H](Cc6ccc(O)cc6)NC(=O)[C@@H]6CCCN6C5=O)C(=O)N[C@@H](Cc5ccccc5)C(=O)N[C@@H](C)C(=O)N[C@@H](CC(=O)O)C(=O)N5CCC[C@H]5C(=O)N[C@@H](Cc5ccc(O)cc5)C(=O)N[C@@H](CCCC)C(=O)N[C@H](C(=O)N[C@@H](C)C(N)=O)CSCCC7=O)nn4)cc(C(=O)NCCOCCOCCOCCOCCOCCOCCOCCOCCOCCOCCn4cc(CCC(=O)N[C@H]5CSCCC(=O)N6CN7CN(C6)C(=O)CCSC[C@H](NC(=O)[C@@H](CC(=O)O)NC(=O)[C@H](Cc6cccc8ccccc68)NC(=O)[C@@H]6CCCN6C5=O)C(=O)N[C@@H](CCSC)C(=O)N[C@@H](CCCCNC(=N)N)C(=O)N[C@@H](CC(=O)O)C(=O)N[C@@H](Cc5c[nH]c6ccccc56)C(=O)N[C@@H](CO)C(=O)N[C@@H]([C@@H](C)O)C(=O)N5CCC[C@H]5C(=O)N5C[C@H](O)C[C@H]5C(=O)N[C@@H](Cc5c[nH]c6ccccc56)C(=O)N[C@H](C(N)=O)CSCCC7=O)nn4)c3)nn1)C(=O)N1CCC[C@H]1C(=O)N[C@@H](Cc1ccc(O)cc1)C(=O)N2 | rat | intravenous | 2 mg/kg |  | clearance | 9.2 mL/min/kg
